# Source: PubChem BioAssay (several laboratories)
# HTRA1 inh: inhibitors of human serine peptidase HTRA1 | Q92743 | recombinant HTRA1, FP-rhodamine activity-based probe, fluorescence polarization | inhibition, % at 5.96 µM | hit rate 0.5% among 340,000 | AID 504803; in the data active means inhibition above about 36%
# JMJD2C inh: blocks human GASC-1 demethylase activity; Q9H3R0; GST-JMJD2C(1-420) H3K9me3 demethylation, DELFIA europium; inhibition, % at 2.35 µM; hit rate 0.069% among 330,000; AID 2099;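 active means more than half of a compound's replicate wells show inhibition beyond 50%, single wells judged on their own value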;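 further: signal counts dimethyl H3K9 product captured on neutravidin plate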
# Target sequence (Q9H3R0 1-420 limits assumed): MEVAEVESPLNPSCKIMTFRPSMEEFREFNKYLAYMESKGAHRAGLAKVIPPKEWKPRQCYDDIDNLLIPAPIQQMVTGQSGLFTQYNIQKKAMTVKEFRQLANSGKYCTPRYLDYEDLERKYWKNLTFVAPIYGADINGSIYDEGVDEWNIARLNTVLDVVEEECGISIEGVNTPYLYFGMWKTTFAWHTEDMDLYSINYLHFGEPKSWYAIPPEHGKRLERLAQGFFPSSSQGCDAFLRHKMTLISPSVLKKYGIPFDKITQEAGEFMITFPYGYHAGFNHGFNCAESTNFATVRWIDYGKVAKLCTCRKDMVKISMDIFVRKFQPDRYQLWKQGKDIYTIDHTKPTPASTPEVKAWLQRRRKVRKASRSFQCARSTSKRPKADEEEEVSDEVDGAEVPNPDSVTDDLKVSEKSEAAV
# PRMT1 inh: PRMT1 (human) inhibition, primary screen. hit rate 1.3% among 370,000. inhibition, % at 2.79 µM. Q99873. AID 652257. recombinant PRMT1, activity-based probe fluorescence polarization;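 active means inhibition above about 21% made by adding two undisclosed values, limit read from the data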
# SIAE inh: blocks human sialic acid acetylesterase; Q9HAT2; SIAE FP-Rh probe binding, fluorescence polarization; inhibition, % at 9.66 µM; hit rate 0.69% among 370,000; AID 1053197;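 active means inhibition above a cutoff: mean of compounds within the control limits plus 3 SD of those, cut at about 17% in these data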
# ABHD4 inh: inhibitors of mouse ABHD4 | purified mABHD4, FP-Rh probe fluorescence polarization | inhibition, % at 8.92 µM | hit rate 0.54% among 370,000 | AID 720543;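 active means inhibition exceeding the mean over every tested compound plus 3 SD, cut at about 30% in these data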
#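 Assay system: mABHD4 protein; medium: HEPES pH 7.0, NaCl, Pluronic buffer; dosing: 8.92 µM, single dose; schedule: 45 min + 60 min at 25 °C; signal: FP readout, ex 525 nm / em 598 nm; read-out: normalized percent inhibition of probe labeling; repeats: single replicate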
# SIAE confirm: confirmation of human SIAE inhibitors | shares compounds with SIAE inh | SIAE FP-Rh activity-based probe, fluorescence polarization | inhibition, % at 9.66 µM | hit rate 13% among 2,300 | AID 1117263;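 active means mean inhibition of the replicates above the hit cutoff set in the primary screen, cut at about 17% in these data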;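 further: inhibitors lower polarization as more probe stays unbound to SIAE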
# Numbers stand for hits; . = inactive; / = no result shown. Shown are actives, neighbours in structure and some others; about 2.4% of the full set was active somewhere.
SMILES,HTRA1 inh,JMJD2C inh,PRMT1 inh,SIAE inh,ABHD4 inh,SIAE confirm
Cc1ccc(Cl)cc1NC(=O)Cn1c(C)csc1=O,.,.,.,23,.,.
O=C(CCC(=O)OCC(F)(F)C(F)F)Nc1ccc(Cl)cc1,.,.,.,17.5,.,.
CCN(CC)CCn1c(=N)n(CCO)c2ccccc21,.,.,.,21.3,.,.
COc1ccc(NC(=S)NCCCN2CCCC2)cc1Cl,.,.,.,.,.,/
CCOC(=O)[C@]12CCCCC/C=C\1N(Cc1ccc(OC)cc1)C(=O)[C@H]2CC(=O)N1CCC(c2ccccc2)CC1,/,/,.,.,.,/
O=C(Nc1nc(-c2ccccc2)cs1)c1cccc([N+](=O)[O-])c1,.,.,.,19,.,.
CC(Sc1ccc(Cl)cc1)C(=O)NCC(c1ccco1)N1CCCCC1 (stereo unspecified),.,.,.,62.6,.,.
NC(=O)c1ncn([C@@H]2O[C@H](C(=O)N[C@H](Cc3c[nH]c4ccccc34)C(=O)NCC(=O)N3CCCCC3)[C@@H](O)[C@H]2O)n1,/,/,.,.,.,/
COc1cccc(NC(=S)N/N=C2\CC3CCC2(C)C3(C)C)c1 (stereo unspecified),.,.,.,.,.,/
CCCC1CCC2(CC1)CCC2OC(=S)Nc1cccc(I)c1 (stereo unspecified),/,/,.,.,.,/
CCCCCCN1C[C@H](n2cc(-c3ccc(F)cc3)nn2)[C@@H](O)C[C@@H]1c1ccc(C)cc1,.,/,.,.,.,/
COc1ccc(N2C(=O)CC(Sc3nc(C)cc(C)c3C#N)C2=O)cc1 (stereo unspecified),.,.,.,.,.,/
Nc1[nH]c2ccccc2c1C(=O)NC1CC1,/,/,.,.,.,/
COc1ccc(NC(=O)C2(C)Cc3c(-c4cccc(C(F)(F)F)c4)ccnc3O2)cn1 (stereo unspecified),/,/,.,.,.,/
Cc1noc(C(=O)Nc2cccnc2)c1Cl,.,.,.,17.5,.,.
O=C(CCCN1C(=O)/C(=C\c2ccccc2)SC1=S)Nc1ccc(O)cc1C(=O)O,.,.,.,.,.,/
CN(C)c1ccc(NC(=O)Nc2csc3ccccc23)cc1,/,.,.,17.5,.,.
COC(=O)CSc1nc2nc(-c3cccs3)cc(C(F)(F)F)c2c(=O)[nH]1,.,.,.,.,.,/
COc1ccc(NC(=O)c2coc(C)c2)cc1,.,.,.,19,.,.
CC(C)N1CCCCC(NC(=O)COCc2ccccc2)C1=O (stereo unspecified),/,/,.,.,.,/
COc1ccc(NC(=S)N/N=C/c2cccn2Cc2ccc(F)cc2)cc1,.,.,.,18.6,.,.
Cc1cc(C)nc(NC(N)=NCCc2ccccc2)n1,.,/,.,.,.,/
COc1ccc(NS(=O)(=O)c2cccc(C(=O)NCC(c3ccccc3)N(C)C)c2)cc1 (stereo unspecified),.,.,.,.,.,/
S=C(NCCCn1ccnc1)Nc1cccc(Cl)c1,.,.,.,20.5,.,.
NC(=O)c1ncn([C@@H]2O[C@H](C(=O)Nc3ccc(C(=O)N4CCCCC4)cc3)[C@@H](O)[C@H]2O)n1,/,/,.,17.7,.,18.3
SMILES,HTRA1 inh,JMJD2C inh,PRMT1 inh,SIAE inh,ABHD4 inh,SIAE confirm
Nc1nc(C(F)(F)F)cc(=O)[nH]1,.,.,.,21,.,.
COC(=O)[C@]12C[C@H](CC(=O)NCCCN3CCCC3=O)C(=O)N(Cc3ccco3)C1=C[C@H](C1CCCC1)O[C@@H]2C,/,/,.,.,.,/
CCc1ccc(O)c(N=Cc2cccc(C)c2O)c1,.,.,.,.,.,/
COc1cccc(/C=N/NC(=O)c2oc3nc(-c4ccccc4)cc(-c4ccco4)c3c2N)c1,.,.,.,.,.,/
COC(=O)c1cn(C)c2ccc(S(=O)(=O)N(C)C3CCCCC3)cc2c1=O,.,/,.,20,.,.
Cc1ccc(-c2cc(-c3ccco3)c3c(N)c(C(=O)NN)oc3n2)cc1,.,.,.,28,.,45
COc1cccc(NC(=S)NN=C2CCC(C(C)(C)C)CC2)c1 (stereo unspecified),.,.,.,19,.,.
CNC(=S)N1CCc2ccccc2C1,.,.,.,30,.,.
CCc1ccc2c(c1)NC(=O)C2(C)Cc1ccccc1 (stereo unspecified),/,/,.,.,.,/
